Screens: PubChem BioAssay, several laboratories
Most compounds without a hit are left out; they make up all but 2.2% or so of the library.
PglD DTNB = PglD (C. jejuni) enzyme inhibition; purified PglD enzyme, DTNB colorimetric CoA detection; inhibition, % at 12.5 µM; 360,000 tested, 0.098% active; in the data active means inhibition above about 16%, passing the limit was not always enough; inconclusive means no clear call, values can overlap the other calls
Cneo AK release = Cryptococcus neoformans lysis via adenylate kinase release; lysis activity, % at 15 µM; 360,000 tested, 0.2% active; C. neoformans lysis, adenylate kinase release luminescence, 4 h; normalised: neutral wells 0, clomiphene wells 100;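 active means mean lysis activity across replicates of at least 80%, whatever share of replicates individually reach that level; inactive means mean lysis activity below 80%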
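Schedule: static 4 h at 37 °C with compound, 1 h detection; system: C. neoformans cells; benchmarks: Clomiphene as positive control; buffer or medium: fresh YPD medium; measure: luminescence rise reflecting yeast cell lysis; measured by: luminescent adenylate kinase detection reagent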
Ecoli rRNA inh = inhibits bacterial ribosomal RNA function over humanized ribosomes; E. coli WT GFP vs humanized-ribosome RFP mutants, fluorescence, 24 h; hits give low values; DMSO median 0, no signal -100; GFP signal change (wild-type ribosome), % (concentration not given with the values); 350,000 tested, 1.6% active; AID 720706;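 active means significant combined selectivity score with lowered wild-type GFP, culture density cut under 30%, mutant RFP and density less affected; inactive means any of these conditions unmet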
CR mimetic SO = lowers age-related superoxide in aged yeast cells. superoxide response (% of plate mean), % at 10 µM. 330,000 tested, 0.18% active. S. cerevisiae aged cells, superoxide DHE fluorescence; hits give low values;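 active means superoxide response under a set limit, about three screen SD below normal, cut at about 65% in these data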;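 further: yeast aged for seven days with compound at 30 °C before DHE staining; 100% = average MFI of all compound-treated wells on the plate with controls excluded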
Mot1-301 SUMO = inhibitors of SUMOylation pathway: yeast Mot1-301 growth rescue; 320,000 tested, 1% active; AID 2716; S. cerevisiae Mot1-301 growth rescue, ATP luminescence, 38.5C; percent above DMSO median, 100 means doubled; growth rescue, % at 18.8 µM;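 active means every valid replicate shows activation above 250% relative to neutral control wells; inactive means the rest, any valid replicate at or below 250%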;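 further: OY570 slx delta 5 strain wells were the positive control but not used for scaling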
AID977621 = growth inhibition of wild-type GFP E. coli, dose response, H69 mutant RFP, cherry-pick. AID 977621. shares compounds with Ecoli rRNA inh. activity change, negative = inhibition at 50 µM. E. coli wild-type GFP strain growth, fluorescence, 24 h. 1,900 tested, under 10 active;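 active means Wild-type ribosome reporter drop at least double the humanized mutant ribosome reporter drop, growth loss under a set limit; inconclusive means no clear call, values can overlap the other calls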;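 further: wild-type GFP and H69 mutant RFP strains grown together 50/50 in each well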
AID977628 = growth of wild-type and h24-humanized E. coli strains – h24 mutant RFP vs wild-type GFP, cherry-pick, dose response; shares compounds with Ecoli rRNA inh; E. coli WT GFP strain growth, fluorescence, 24 h; activity change, negative = inhibition at 50 µM; 1,900 tested, under 10 active; AID 977628;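 active means compound lowering the normal-ribosome reporter at least twice as much as the humanized-ribosome reporter, growth loss under a set limit; inconclusive means no clear call, values can overlap the other calls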;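 further: wild-type GFP and h24 humanized RFP strains co-cultured 1 to 1 per well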
Starred values were filed as active, the others as inactive; ? = inconclusive; nt = not tested or not shown.

SMILES	PglD DTNB	Cneo AK release	Ecoli rRNA inh	CR mimetic SO	Mot1-301 SUMO	AID977621	others
COc1cccc(-n2nnc3c(=O)n(CC(=O)N4CCC(C)CC4)cnc32)c1	-1	-3	1	76	-3	nt
O=C(CSc1cccc[n+]1[O-])Nc1cccc(Oc2ccccc2)c1	nt	nt	-36	74	-24	nt
CCc1nnc(NS(=O)(=O)c2ccc(NC(=O)c3cc(Cl)ccc3[N+](=O)[O-])cc2)s1	5	4	-21*	101	7	-18
CCCc1nc2cc(C)c(Br)c(C)n2c1CC1CCCCC1	nt	nt	-20*	nt	nt	nt	AID977628=-7.4
CCc1nc(NCc2cccs2)c2nnn(Cc3ccccc3)c2n1	0	1	5	nt	nt	nt
Cc1ccc(S(=O)(=O)Nc2ccc3c(c2)C(=O)N([C@H](C)CO)C[C@@H](C)[C@H](CN(C)C(=O)c2ccccc2)OCCCC[C@@H](C)O3)cc1	2	1	-16*	nt	nt	-4.5	AID977628=?
Nc1ccc(C(=O)OCc2nc3cc4ccccc4cc3[nH]2)cc1	nt	nt	-23	116	13	nt
O=C(Nc1cccc(Cl)c1)N1C[C@H]2[C@@H](c3ccccc31)[C@@H](CO)N2C(=O)C1CC1	-3	-2	-18	nt	nt	nt
COc1ccc(OC)c(NC(=O)COC(=O)C2CCN(C(=O)c3ccc(Cl)cc3)CC2)c1	nt	nt	-27*	119	-4	-7.7
CCCc1nccn1S(=O)(=O)c1cc(OC)ccc1OC	-1	3	nt	111	nt	nt
O=C(C[C@@H]1CC[C@@H](NS(=O)(=O)c2ccc(F)cc2)[C@@H](CO)O1)N1CCc2ccccc2C1	2	1	-3	nt	nt	nt
CC(C)(C)OC(=O)N1CCC(Cc2cc(-c3ccc(Cl)cc3)no2)(C(=O)O)CC1	-3	3	-27	100	10	nt
COc1ccc2c3c(n(C)c2c1)[C@H](CO)N(Cc1nccs1)CC31CCN(C(C)=O)CC1	nt	nt	2	nt	nt	nt
C[C@H](CO)N1C[C@H](C)[C@H](CN(C)C(=O)Nc2ccc3c(c2)OCO3)Oc2c(NC(=O)Nc3ccccc3)cccc2C1=O	4	-4	-22*	nt	nt	-11	AID977628=?
O=C1c2ccccc2NC(c2cccc(F)c2)N1Cc1ccco1 (stereo not given)	-6	-3	-33*	122	-14	-4.2	AID977628=-3.1
O=S(=O)(Cc1ccc(Cl)cc1)N1CCN(Cc2ccc3c(c2)OCO3)CC1	3	0	-20*	86	5	-10	AID977628=?
O=C(CNC(=O)c1cccs1)OCc1ccc(Cl)cc1	nt	nt	0	96	-4	nt
CCOC(=O)Cn1nc(Cc2ccccc2)c2ccccc2c1=O	nt	-1	nt	104	-2	nt
N#Cc1ccc(C(=O)Nc2ccn(-c3ccccc3)n2)cc1	nt	nt	-14*	89	3	-8.6
O=C(COC(=O)c1cccc(F)c1)NC(=O)NC1CCCC1	3	3	-5	90	nt	nt
Cc1ccc(-c2ccc3c(c2)O[C@@H](CN(C)Cc2cccc(C(=O)O)c2)[C@H](C)CN([C@@H](C)CO)S3(=O)=O)cc1	5	2	-18*	nt	nt	nt	AID977628=?
Cc1ccc(S(=O)(=O)Nc2ccc3c(c2)C(=O)N([C@@H](C)CO)C[C@@H](C)[C@H](CN(C)C(=O)c2ccccc2)OCCCC[C@@H](C)O3)cc1	2	-4	-23*	nt	nt	8.2	AID977628=1.2
COc1ccc(CN(C)C[C@@H]2Oc3ccc(NC(=O)Nc4c(C)noc4C)cc3CC(=O)N([C@H](C)CO)C[C@@H]2C)cc1	nt	nt	0	nt	nt	nt
O=C(Nc1nc(-c2ccco2)c(-c2ccco2)s1)C1CCC1	-4	2	11	98	20	nt
C[C@@H]1CN([C@@H](C)CO)C(=O)Cc2cc(NS(=O)(=O)c3ccc(Cl)cc3)ccc2O[C@@H]1CN(C)C(=O)Nc1ccc(F)cc1	-2	2	2	nt	nt	nt
CC(C)Sc1sc(C(=O)O)c(-c2ccc(Cl)cc2)c1C#N	nt	nt	-43*	67	-13	-7.9
